Test results from ChEMBL document CHEMBL4330152, “α-Carbonic anhydrases are strongly activated by spinaceamine derivatives” (Bioorg Med Chem, 2019).

Experiments:
[1] = biological target: Carbonic anhydrase 4 (Homo sapiens) (UniProt P22748); test: Activation of human CA-4 incubated for 15 mins prior to testing by stopped flow CO2 hydrase assay
Summary of the method: (§1)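 Stopped-flow CO2 hydration at 25 °C, 10 mM Hepes pH 7.5 with 0.1 M NaClO4, phenol red 0.2 mM read at 557 nm over 10 s. CO2 1.7–17 mM. Activators (0.1 mM stocks in water) diluted in buffer down to 1 nM and preincubated 15 min with enzyme. Initial rates from ≥6 traces of first 5–10% of reaction, uncatalysed rate subtracted. Activation constants from competitive steady-state equation.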

[2] = biological target: Carbonic anhydrase 7 (Homo sapiens) (UniProt P43166); test: Activation of human CA-7 incubated for 15 mins prior to testing by stopped flow CO2 hydrase assay
[3] = biological target: Carbonic anhydrase 1 (Homo sapiens) (UniProt P00915); test: Activation of human CA-1 incubated for 15 mins prior to testing by stopped flow CO2 hydrase assay; summary of the method: as §1
Chain of Carbonic anhydrase 1 (Homo sapiens) (P00915 2-261 limits assumed): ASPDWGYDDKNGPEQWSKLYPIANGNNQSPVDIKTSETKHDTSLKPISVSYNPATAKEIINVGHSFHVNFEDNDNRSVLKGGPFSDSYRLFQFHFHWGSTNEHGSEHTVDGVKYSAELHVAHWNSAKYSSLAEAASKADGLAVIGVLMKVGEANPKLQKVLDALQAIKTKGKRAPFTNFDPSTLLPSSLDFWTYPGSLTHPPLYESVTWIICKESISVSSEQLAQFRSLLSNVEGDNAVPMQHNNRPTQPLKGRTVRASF

[4] = biological target: Carbonic anhydrase 2 (Homo sapiens) (UniProt P00918); test: Activation of human CA-2 incubated for 15 mins prior to testing by stopped flow CO2 hydrase assay; summary of the method: as §1

Chain of Carbonic anhydrase 4 (Homo sapiens) (P22748 whole entry): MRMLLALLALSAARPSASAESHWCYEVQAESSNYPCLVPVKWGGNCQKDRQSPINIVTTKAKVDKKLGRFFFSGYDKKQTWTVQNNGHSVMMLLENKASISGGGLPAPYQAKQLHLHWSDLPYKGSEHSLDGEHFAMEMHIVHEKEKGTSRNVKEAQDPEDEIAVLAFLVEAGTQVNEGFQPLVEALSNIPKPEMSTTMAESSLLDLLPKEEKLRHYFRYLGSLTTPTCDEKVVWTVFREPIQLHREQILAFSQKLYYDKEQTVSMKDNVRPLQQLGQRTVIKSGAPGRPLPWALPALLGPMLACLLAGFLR

## NCCc1c[nH]cn1
[1]
  KA: 4.03 µM
[2]
  KA: 37.6 µM

## c1coc(C2NCCc3nc[nH]c32)c1 (stereo not drawn)
[3]
  KA: 21.5 µM
[1]
  KA: 2.4 µM
[2]
  KA: 0.095 µM
[4]
  KA: 5.12 µM

## c1ccc(C2NCCc3[nH]cnc32)cc1 (stereo not drawn)
[3]
  KA: 8.12 µM
[1]
  KA: 63.8 µM
[2]
  KA: 2.69 µM
[4]
  KA: 16.3 µM

## COc1cc(C2NCCc3nc[nH]c32)cc(OC)c1OC (stereo not drawn)
[3]
  KA: 9.28 µM
[1]
  KA: 2.84 µM
[2]
  KA: 0.093 µM
[4]
  KA: 3.26 µM

## Oc1ccccc1C1NCCc2nc[nH]c21 (stereo not drawn)
[3]
  KA: 2.52 µM
[1]
  KA: 3.59 µM
[2]
  KA: 0.11 µM
[4]
  KA: 1.62 µM

## Cc1ccc(C2NCCc3nc[nH]c32)cc1 (stereo not drawn)
[3]
  KA: 6.27 µM
[1]
  KA: 7.06 µM
[2]
  KA: 1.03 µM
[4]
  KA: 17.2 µM

## CN(C)c1ccc(C2NCCc3nc[nH]c32)cc1 (stereo not drawn)
[3]
  KA: 3.45 µM
[1]
  KA: 3.14 µM
[2]
  KA: 0.59 µM
[4]
  KA: 7.44 µM

## Fc1cc(F)c(F)c(C2NCCc3nc[nH]c32)c1F (stereo not drawn)
[3]
  KA: 9.92 µM
[1]
  KA: 0.52 µM
[2]
  KA: 0.11 µM
[4]
  KA: 0.6 µM

## Brc1ccccc1C1NCCc2nc[nH]c21 (stereo not drawn)
[3]
  KA: 4.3 µM
[1]
  KA: 4.05 µM
[2]
  KA: 0.082 µM
[4]
  KA: 2.8 µM

## Cc1ccc(Br)cc1C1NCCc2nc[nH]c21 (stereo not drawn)
[3]
  KA: 12.7 µM
[1]
  KA: 4.42 µM
[2]
  KA: 0.38 µM
[4]
  KA: 15.5 µM

## COc1ccc(C2NCCc3nc[nH]c32)cc1OC (stereo not drawn)
[3]
  KA: 3.76 µM
[1]
  KA: 6.17 µM
[2]
  KA: 0.26 µM
[4]
  KA: 0.71 µM

## Oc1ccc(Br)cc1C1NCCc2nc[nH]c21 (stereo not drawn)
[3]
  KA: 4.9 µM
[1]
  KA: 10.9 µM
[2]
  KA: 0.12 µM
[4]
  KA: 1.03 µM

## Clc1ccc(C2NCCc3[nH]cnc32)cc1 (stereo not drawn)
[3]
  KA: 17.6 µM
[1]
  KA: 50.1 µM
[2]
  KA: 0.84 µM
[4]
  KA: 8.49 µM

## N#Cc1ccc(C2NCCc3nc[nH]c32)cc1 (stereo not drawn)
[3]
  KA: 4.89 µM
[1]
  KA: 5.8 µM
[2]
  KA: 4.26 µM
[4]
  KA: 7.25 µM

## COc1ccc(C2NCCc3[nH]cnc32)cc1 (stereo not drawn)
[3]
  KA: 6.01 µM
[1]
  KA: 6.37 µM
[2]
  KA: 0.73 µM
[4]
  KA: 7.31 µM
